Test results: ChEMBL document CHEMBL4689842, “EUbOPEN Chemogenomics Library wave 1” (2021)
Several values for one entry are separate records, joined by “and”; a condition that tells them apart may be missing. Identical values can stand only once.

Legend:
Type in all cases: toxicity, cell-based
HEK-293T [1] = assay: Multiplex assay against HEK293T; conditions: human, 1 µM, compound concentration 1 uM
Summary of the method: (§1)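 Live cells were stained at seeding with Hoechst33342, BioTracker Green Microtubule Cytoskeleton Dye, MitoTracker Red and Annexin V Alexa Fluor 680. Following compound addition, they were imaged on a CQ1 microscope at 37°C and 5% CO2 and gated by CellPathfinder machine learning into Hoechst high-intensity objects or normal cells, with normal cells split into healthy, pyknosed or fragmented nuclei and pyknosed cells into mitotic or apoptotic. Tubulin, mitochondrial-mass and membrane-permeability phenotypes are per cents of healthy-nucleus cells.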

U2OS [2] = assay: Multiplex assay against U2OS; conditions: human, 1 µM, compound concentration 1 uM; summary of the method: as §1
Fibroblast [3] = assay: Multiplex assay against human fibroblast; conditions: 1 µM, compound concentration 1 uM; summary of the method: as §1
U2OS [4] = assay: Incucyte cell viability with U2OS; conditions: human, 10 µM, compound concentration 10 uM; note: filed as whole numbers so only -1 and 0 and 1 occur
Fibroblast [5] = assay: Incucyte cell viability with human fibroblast; conditions: 10 µM, compound concentration 10 uM; note: filed as whole numbers so only -1 and 0 and 1 occur
HEK-293T [6] = assay: Incucyte cell viability with HEK293T; conditions: human, 10 µM, compound concentration 10 uM; note: filed as whole numbers so only -1 and 0 and 1 occur
[7] = 6 h, replicate number 1, timepoint 6 hours
[8] = 12 h, replicate number 1, timepoint 12 hours
[9] = 18 h, replicate number 1, timepoint 18 hours
[10] = 24 h, replicate number 1, timepoint 24 hours

Compound: FC(F)c1nc2ccccc2n1-c1nc(N2CCOCC2)nc(N2CCOCC2)n1 [ZSTK-474]
- Population Apoptotic (%) (HEK-293T [1]; 12 h, replicate 1): 22% and 20%
- Population Fragmented Nuclei (%) (HEK-293T [1]; 12 h, replicate 1): 18% and 14%
- Population Healthy Nuclei (%) (HEK-293T [1]; 12 h, replicate 1): 59% and 50%
- Population Hoechst High Intensity Objects (%) (HEK-293T [1]; 12 h, replicate 1): 16% and 20%
- Population Membrane Permeable-Phenotype (%) (HEK-293T [1]; 12 h, replicate 1): 7% and 5%
- Population Mitochondria Different-Phenotype (%) (HEK-293T [1]; 12 h, replicate 1): 6% and 13%
- Population Mitotic Cells (%) (HEK-293T [1]; 12 h, replicate 1): 77% and 79%
- Population Normal (%) (HEK-293T [1]; 12 h, replicate 1): 83% and 79%
- Population Pyknosed Nuclei (%) (HEK-293T [1]; 12 h, replicate 1): 22% and 35%
- Total Cell Count (HEK-293T [1]; 12 h, replicate 1): 600 and 593
- Population Apoptotic (%) (HEK-293T [1]; 12 h, replicate 2): 18% and 16%
- Population Fragmented Nuclei (%) (HEK-293T [1]; 12 h, replicate 2): 5% and 9%
- Population Healthy Nuclei (%) (HEK-293T [1]; 12 h, replicate 2): 86% and 85%
- Population Membrane Permeable-Phenotype (%) (HEK-293T [1]; 12 h, replicate 2): 4% and 3%
- Population Mitotic Cells (%) (HEK-293T [1]; 12 h, replicate 2): 81% and 83%
- Population Normal (%) (HEK-293T [1]; 12 h, replicate 2): 90% and 97%
- Population Pyknosed Nuclei (%) (HEK-293T [1]; 12 h, replicate 2): 8% and 4%
- Total Cell Count (HEK-293T [1]; 12 h, replicate 2): 1084 and 1487
- Population Apoptotic (%) (HEK-293T [1]; 24 h, replicate 1): 28% and 17%
- Population Fragmented Nuclei (%) (HEK-293T [1]; 24 h, replicate 1): 16% and 15%
- Population Healthy Nuclei (%) (HEK-293T [1]; 24 h, replicate 1): 54% and 72%
- Population Hoechst High Intensity Objects (%) (HEK-293T [1]; 24 h, replicate 1): 19% and 13%
- Population Membrane Permeable-Phenotype (%) (HEK-293T [1]; 24 h, replicate 1): 8%
- Population Mitotic Cells (%) (HEK-293T [1]; 24 h, replicate 1): 71% and 82%
- Population Normal (%) (HEK-293T [1]; 24 h, replicate 1): 80% and 86%
- Population Pyknosed Nuclei (%) (HEK-293T [1]; 24 h, replicate 1): 28% and 11%
- Total Cell Count (HEK-293T [1]; 24 h, replicate 1): 526 and 650
- Population Apoptotic (%) (HEK-293T [1]; 24 h, replicate 2): 12% and 13%
- Population Fragmented Nuclei (%) (HEK-293T [1]; 24 h, replicate 2): 11% and 31%
- Population Healthy Nuclei (%) (HEK-293T [1]; 24 h, replicate 2): 79% and 66%
- Population Hoechst High Intensity Objects (%) (HEK-293T [1]; 24 h, replicate 2): 11% and 4%
- Population Membrane Permeable-Phenotype (%) (HEK-293T [1]; 24 h, replicate 2): 10% and 6%
- Population Mitotic Cells (%) (HEK-293T [1]; 24 h, replicate 2): 87% and 86%
- Population Normal (%) (HEK-293T [1]; 24 h, replicate 2): 88% and 95%
- Total Cell Count (HEK-293T [1]; 24 h, replicate 2): 1133 and 2662
- Population Fragmented Nuclei (%) (U2OS [2]; 12 h, replicate 1): 3%
- Population Healthy Nuclei (%) (U2OS [2]; 12 h, replicate 1): 89% and 87%
- Population Hoechst High Intensity Objects (%) (U2OS [2]; 12 h, replicate 1): 4% and 3%
- Population Membrane Permeable-Phenotype (%) (U2OS [2]; 12 h, replicate 1): 18% and 7%
- Population Mitotic Cells (%) (U2OS [2]; 12 h, replicate 1): 56% and 88%
- Population Normal (%) (U2OS [2]; 12 h, replicate 1): 95% and 96%
- Population Pyknosed Nuclei (%) (U2OS [2]; 12 h, replicate 1): 7% and 6%
- Population Tubulin-Different-Phenotype (%) (U2OS [2]; 12 h, replicate 1): 13% and 23%
- Total Cell Count (U2OS [2]; 12 h, replicate 1): 134 and 206
- Population Fragmented Nuclei (%) (U2OS [2]; 12 h, replicate 2): 8% and 5%
- Population Healthy Nuclei (%) (U2OS [2]; 12 h, replicate 2): 85%
- Population Hoechst High Intensity Objects (%) (U2OS [2]; 12 h, replicate 2): 14% and 10%
- Population Membrane Permeable-Phenotype (%) (U2OS [2]; 12 h, replicate 2): 21% and 13%
- Population Mitochondria Different-Phenotype (%) (U2OS [2]; 12 h, replicate 2): 9% and 18%
- Population Mitotic Cells (%) (U2OS [2]; 12 h, replicate 2): 83% and 28%
- Population Normal (%) (U2OS [2]; 12 h, replicate 2): 85% and 89%
- Population Pyknosed Nuclei (%) (U2OS [2]; 12 h, replicate 2): 5%
- Population Tubulin-Different-Phenotype (%) (U2OS [2]; 12 h, replicate 2): 20% and 35%
- Total Cell Count (U2OS [2]; 12 h, replicate 2): 147 and 107
- Population Healthy Nuclei (%) (U2OS [2]; 24 h, replicate 1): 90%
- Population Hoechst High Intensity Objects (%) (U2OS [2]; 24 h, replicate 1): 2%
- Population Mitochondria Different-Phenotype (%) (U2OS [2]; 24 h, replicate 1): 4% and 12%
- Population Normal (%) (U2OS [2]; 24 h, replicate 1): 97%
- Population Pyknosed Nuclei (%) (U2OS [2]; 24 h, replicate 1): 4% and 3%
- Population Tubulin-Different-Phenotype (%) (U2OS [2]; 24 h, replicate 1): 12% and 25%
- Total Cell Count (U2OS [2]; 24 h, replicate 1): 190 and 236
- Population Apoptotic (%) (U2OS [2]; 24 h, replicate 2): 28% and 50%
- Population Fragmented Nuclei (%) (U2OS [2]; 24 h, replicate 2): 4% and 6%
- Population Healthy Nuclei (%) (U2OS [2]; 24 h, replicate 2): 89%
- Population Hoechst High Intensity Objects (%) (U2OS [2]; 24 h, replicate 2): 11% and 4%
- Population Membrane Permeable-Phenotype (%) (U2OS [2]; 24 h, replicate 2): 20% and 11%
- Population Mitochondria Different-Phenotype (%) (U2OS [2]; 24 h, replicate 2): 9% and 20%
- Population Mitotic Cells (%) (U2OS [2]; 24 h, replicate 2): 71% and 50%
- Population Normal (%) (U2OS [2]; 24 h, replicate 2): 88% and 95%
- Population Pyknosed Nuclei (%) (U2OS [2]; 24 h, replicate 2): 5%
- Population Tubulin-Different-Phenotype (%) (U2OS [2]; 24 h, replicate 2): 20% and 36%
- Total Cell Count (U2OS [2]; 24 h, replicate 2): 188 and 114
- Population Apoptotic (%) (Fibroblast [3]; 12 h, replicate 1): 75% and 78%
- Population Fragmented Nuclei (%) (Fibroblast [3]; 12 h, replicate 1): 31% and 20%
- Population Healthy Nuclei (%) (Fibroblast [3]; 12 h, replicate 1): 54% and 67%
- Population Hoechst High Intensity Objects (%) (Fibroblast [3]; 12 h, replicate 1): 15% and 11%
- Population Mitochondria Different-Phenotype (%) (Fibroblast [3]; 12 h, replicate 1): 3% and 1%
- Population Mitotic Cells (%) (Fibroblast [3]; 12 h, replicate 1): 25% and 21%
- Population Normal (%) (Fibroblast [3]; 12 h, replicate 1): 84% and 88%
- Population Pyknosed Nuclei (%) (Fibroblast [3]; 12 h, replicate 1): 14% and 11%
- Total Cell Count (Fibroblast [3]; 12 h, replicate 1): 268 and 222
- Population Fragmented Nuclei (%) (Fibroblast [3]; 12 h, replicate 2): 71% and 55%
- Population Healthy Nuclei (%) (Fibroblast [3]; 12 h, replicate 2): 26% and 37%
- Population Hoechst High Intensity Objects (%) (Fibroblast [3]; 12 h, replicate 2): 40% and 37%
- Population Membrane Permeable-Phenotype (%) (Fibroblast [3]; 12 h, replicate 2): 0% and 6%
- Population Mitochondria Different-Phenotype (%) (Fibroblast [3]; 12 h, replicate 2): 14% and 26%
- Population Mitotic Cells (%) (Fibroblast [3]; 12 h, replicate 2): 100% and 66%
- Population Normal (%) (Fibroblast [3]; 12 h, replicate 2): 59% and 62%
- Total Cell Count (Fibroblast [3]; 12 h, replicate 2): 88 and 64
- Population Apoptotic (%) (Fibroblast [3]; 24 h, replicate 1): 63% and 76%
- Population Fragmented Nuclei (%) (Fibroblast [3]; 24 h, replicate 1): 24% and 22%
- Population Healthy Nuclei (%) (Fibroblast [3]; 24 h, replicate 1): 61% and 64%
- Population Hoechst High Intensity Objects (%) (Fibroblast [3]; 24 h, replicate 1): 12%
- Population Membrane Permeable-Phenotype (%) (Fibroblast [3]; 24 h, replicate 1): 3% and 1%
- Population Mitotic Cells (%) (Fibroblast [3]; 24 h, replicate 1): 36% and 24%
- Population Normal (%) (Fibroblast [3]; 24 h, replicate 1): 87%
- Population Pyknosed Nuclei (%) (Fibroblast [3]; 24 h, replicate 1): 14% and 12%
- Population Tubulin-Different-Phenotype (%) (Fibroblast [3]; 24 h, replicate 1): 18% and 0%
- Total Cell Count (Fibroblast [3]; 24 h, replicate 1): 235 and 226
- Population Apoptotic (%) (Fibroblast [3]; 24 h, replicate 2): 0%
- Population Fragmented Nuclei (%) (Fibroblast [3]; 24 h, replicate 2): 72% and 63%
- Population Healthy Nuclei (%) (Fibroblast [3]; 24 h, replicate 2): 23% and 34%
- Population Hoechst High Intensity Objects (%) (Fibroblast [3]; 24 h, replicate 2): 40% and 33%
- Population Membrane Permeable-Phenotype (%) (Fibroblast [3]; 24 h, replicate 2): 8% and 7%
- Population Mitochondria Different-Phenotype (%) (Fibroblast [3]; 24 h, replicate 2): 8% and 23%
- Population Mitotic Cells (%) (Fibroblast [3]; 24 h, replicate 2): 100%
- Population Normal (%) (Fibroblast [3]; 24 h, replicate 2): 60% and 66%
- Population Pyknosed Nuclei (%) (Fibroblast [3]; 24 h, replicate 2): 3% and 2%
- Total Cell Count (Fibroblast [3]; 24 h, replicate 2): 85 and 57
- Growth Rate (U2OS [4]; 0 h, replicate number 1, timepoint 0 hours): 1
- Growth Rate (U2OS [4]; [7]): 1
- Growth Rate (U2OS [4]; [8]): 1
- Growth Rate (U2OS [4]; 12 h, replicate number 2, timepoint 12 hours): 0
- Growth Rate (U2OS [4]; [9]): 0
- Growth Rate (U2OS [4]; [10]): 0
- Growth Rate (Fibroblast [5]; 0 h, replicate number 2, timepoint 0 hours): 0
- Growth Rate (Fibroblast [5]; [7]): 0
- Growth Rate (Fibroblast [5]; [8]): 0
- Growth Rate (Fibroblast [5]; [9]): 0
- Growth Rate (Fibroblast [5]; [10]): 0
- Growth Rate (HEK-293T [6]; [7]): 0
- Growth Rate (HEK-293T [6]; [8]): 0
- Growth Rate (HEK-293T [6]; [9]): 0
- Growth Rate (HEK-293T [6]; [10]): 0
